High-throughput results: PubChem, several laboratories
Only a selection was taken, and hits are over-represented in it overall.
Cl transport mod: modulators of human KCC2 chloride dependent transport; KCC2 cells, thallium flux FluoZin-2 fluorescence; B-score of Tl+ flux slope (higher = more flux/activation; lower = inhibition) at 10 µM; 2.2% of 190,000 active;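 active = thallium flux slope and its plate-corrected score both differing from the plate sample mean at a set confidence after two filtering rounds, in either direction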;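 note: slope of fluorescence scaled to starting intensity during 10 to 20 s after thallium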
ABCB6 inh MLPCN: blocks the human ABCB6 transporter. AID 602162. K562-ABCB6 porphyrin accumulation, flow cytometry, 1 h; hits give low values. fluorescence ratio to DMSO, % at 10 µM. 0.19% of 360,000 active. Q9NP58;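 active = fluorescence ratio to DMSO below 75%, the collection mean minus 3 SD; inconclusive = too few cells collected in the well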;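 note: signal is porphyrin accumulated inside mitochondria; 100% equals median channel fluorescence of DMSO control wells; lower ratio means ABCB6 inhibition with less porphyrin fluorescence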
V-ATPase pH: yeast V-ATPase proton transport regulation by pHLuorin. response, % at 10 µM. AID 504577. S. cerevisiae, pHLuorin cytosolic pH fluorescence. 0.37% of 350,000 active; in the data active = response mostly above about 7.3%, no sharp cut-off; inactive = mostly below about 5.4%; note: actives read high
Dynein transport: blocks dynein driven cargo transport along microtubules; 3617.4 mouse cells, GR-EGFP nuclear translocation imaging; test concentration mostly 20 µM; stimulated with dexamethasone, 1 µM; hits give low values; z-score, hits read low; 0.47% of 220,000 active;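 active = plate z-score of nuclear minus cytoplasmic receptor signal below a set negative limit, without overly bright fluorescence or cell loss, cut at about -3.5 in these data, passing the limit was not always enough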;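 note: z-score of nuclear minus cytoplasmic ring GR-EGFP intensity difference per well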
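Medium: Induction medium lacking tetracycline, stripped serum | Probe or stimulus: 1.0 µM final dexamethasone stimulus | Schedule: 48 h induction, then 1 h compound, then 30 min agonist, 37 °C | Signal: Automated 10x imaging of fixed Hoechst-stained cells | Evaluation: Per-cell GR-EGFP intensity, nucleus versus surrounding cytoplasmic ring, well-averaged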
pCIP destab: lowers stability of the mouse p/CIP coactivator protein; AID 1984; decrease of EGFP signal, % at 10 µM; F442A p/CIP-EGFP cells, EGFP fluorescence, 16 h; 0.01% of 290,000 active; Q05BA5;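 active = EGFP signal decrease of at least 30% at 10 µM or well 3 SD below plate mean, unless failing retest; inactive = the rest, including hits failing retest or dose response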
KCC2 secondary: KCC2 (human) modulation, secondary assay. shares compounds with Cl transport mod. HEK293-KCC2, thallium flux, FluoZin2 fluorescence; hits give high values. normalised thallium flux (F/F0 slope) at 10 µM. 15% of 3,700 active;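 active = thallium flux slope above the same plate's solvent-only control mean plus 3 SD; inconclusive = the two replicate wells disagree; inactive = no significant difference from solvent-only control wells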
KCC2 bumet counter: thallium flux persisting under bumetanide in KCC2 cells, counter-screen secondary assay; shares compounds with Cl transport mod; HEK293-KCC2 + bumetanide/ouabain, thallium flux FluoZin2; hits give high values; normalized thallium flux at 10 µM; 49% of 3,700 active;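 active = thallium entry rate above the same plate's blocked-transporter control wells by more than 3 SD; inconclusive = the two repeat wells disagree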;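 note: raw slope of fluorescence over initial fluorescence between 10 and 20 s after thallium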
KCC2 sec2: confirmation of human KCC2 transport modulators; shares compounds with Cl transport mod; AID 1715; HEK293-KCC2, thallium flux FluoZin2 fluorescence; actives lie on both sides; F/F0 rise rate, 10–20 s post-thallium; 23% of 3,700 active; normalized thallium flux at 10 µM;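 active = thallium flux slope more than 3 SD above or below the plate's solvent-only control mean, mostly below; inconclusive = the two repeat wells disagreed; inactive = no significant shift from solvent-only controls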;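 note: raw slope with 0.1% DMSO as baseline and bumetanide as block control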
HEK counter1: acts in parental HEK cells, KCC2 counter-screen. shares compounds with Cl transport mod. HEK293 parental cells, thallium flux FluoZin2, ouabain; baseline-ratio fluorescence slope, 10–20 s after thallium. thallium flux rate (normalised fluorescence) at 10 µM. 46% of 3,700 active;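 active = thallium flux rate significantly above the same plate's solvent-only control wells, beyond their mean plus 3 SD; inconclusive = the two replicate wells gave conflicting results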
KCC2 retest ouab: modulates human KCC2 on retest with ouabain. shares compounds with Cl transport mod. HEK293-KCC2, thallium flux FluoZin2 fluorescence; bidirectional: low = inhibitor, high = activator. raw Tl+ flux slope (below DMSO = inhibition, above = activation) at 10 µM. 48% of 3,700 active;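 active = thallium flux slope beyond 3 SD from same-plate DMSO control mean in most replicates, usually higher, sometimes lower; inconclusive = repeat tests gave conflicting results; inactive = no significant difference from controls in most replicates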;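 note: slope of initial-normalized fluorescence between seconds 10 and 20 after thallium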
HEK293 Tl flux2: counter-screen for KCC2 modulators: effect in parental HEK293 cells; shares compounds with Cl transport mod; thallium flux slope at 10 µM; thallium flux FluoZin-2 fluorescence slope; 33% of 3,700 active;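 active = thallium flux slope above the same plate's solvent-control mean plus 3 SD in both duplicate wells; inconclusive = duplicate wells that disagreed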;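 note: run without ouabain in cells lacking the KCC2 cotransporter; slope of fluorescence scaled to its starting value between 10 and 20 s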
Starred values were filed as active, the others as inactive; ? = inconclusive; . = no result shown.

SMILES	Cl transport mod	ABCB6 inh MLPCN	V-ATPase pH	Dynein transport	pCIP destab	KCC2 secondary	KCC2 bumet counter	KCC2 sec2	HEK counter1	KCC2 retest ouab	HEK293 Tl flux2
C=CCn1c(CNC(=O)c2cccs2)nnc1SCC(=O)c1ccc(Br)cc1	-5.1*	92	4	-0.19	1	0.0078	0.0051	0.031	0.0065	0.037*	0.01
Cc1ccc(C(=O)CC(=O)c2ccccc2C)c(O)c1	.	97	1	.	1	.	.	.	.	.	.
CCN(CC)S(=O)(=O)c1cccc(NC(=O)C(=O)c2c(-c3ccccc3)cc3ccccn23)c1	-2.9*	89	0	0.14	1	0.0059	0.0037	0.027	0.0073	0.016	0.0099
CCCCCC(=O)NNC(=O)c1c(O)c2ccccc2n(CC)c1=O	3.5*	100	0	-0.059	-11	0.0062	0.014*	0.033	0.013*	?	0.015*
Cc1cc(-c2ccccc2C(=O)NC2CCCCC2)on1	0.67	99	-6	0.23	9	.	.	.	.	.	.
N#C/C(=C(/O)COc1ccccc1)c1nc2ccccc2s1	-5.4*	99	-1	-0.079	-10	?	0.0046	0.022*	0.0077	0.017	0.01
CCCOc1cccc(-c2cc(C(=O)N/N=C/c3ccccn3)c3ccccc3n2)c1	.	92	2	.	-1	.	.	.	.	.	.
C=CCn1c(Cc2cccs2)nnc1SCC(=O)c1ccc(F)cc1	-4.1*	97	2	0.8	-1	0.0068	0.0042	0.026	0.0056	0.015*	0.0088
O=C(NNC(=O)c1cnccc1C(F)(F)F)c1cccc(Cl)c1	0.0054	92	-1	1.2	-6	.	.	.	.	.	.
O=C(CN1C(=O)NC2(CCCC2)C1=O)Nc1nc(-c2ccc(F)cc2)cs1	-6.6*	94	-3	0.25	-21	0.0092	0.0066	0.027*	0.0075	0.014*	0.01
Fc1ccc(-n2c(-c3ccc4ccccc4n3)n[nH]c2=S)cc1Cl	26*	91	0	1.4	-6	0.0075	0.023*	0.042*	0.031*	0.04*	0.019*
Cn1c(=O)n(C)c2cc(NC(=O)c3ccccc3)ccc21	.	101	.	.	.	.	.	.	.	.	.
O=C(/C=C/c1ccc(Br)cc1)NC(=S)NNC(=O)c1ccco1	3.9*	93	4	1.9	-3	0.01	0.01*	0.034	?	0.022	0.011
O=C(CNc1cc(S(=O)(=O)N2CCOCC2)ccc1N1CCCC1)Nc1ccc(Cl)cc1F	.	103	0	.	.	.	.	.	.	.	.
CC1CCN(C(=S)NC(=O)c2cccs2)CC1	56*	89	-1	-0.27	-7	0.033*	0.083*	?	0.055*	0.069*	0.019*
CC(C)CCN1CCN(Cc2ccc(C#CCCO)cc2)CC1CCO (stereo not given)	5.3*	102	3	-0.5	-8	0.017	0.0043	0.032	0.0081	0.018	0.01
COc1cc(C(=O)NCc2nnc(SCC(=O)NC3CCCCC3)o2)cc(OC)c1OC	.	103	0	.	-7	.	.	.	.	.	.
Fc1ccc(NC(=S)N2CCN(C/C=C/c3ccccc3)CC2)c(F)c1	-1.8	96	5	1.8	10	.	.	.	.	.	.
CSc1nc2sc3c(c2c(=O)n1C1CCCCC1)CCN(C)C3	0.32	92	-2	-0.32	8	0.016	0.0039	0.031	0.0079	0.016	0.01
COc1ccc([C@@H]2C[C@H]3[C@@H](CN2S(=O)(=O)c2ccccc2)C(=O)C[C@@H](c2cccc(Cl)c2)N3S(=O)(=O)c2ccc(C)cc2)cc1	.	98	.	.	.	.	.	.	.	.	.
CN(C)C(CNC(=O)c1cccc(S(=O)(=O)Nc2ccc(SC(F)F)cc2)c1)c1ccccc1 (stereo not given)	.	97	-7	.	.	.	.	.	.	.	.
CC(C)CN(C(=O)COC(=O)CSc1ccc([N+](=O)[O-])cc1)C1CCS(=O)(=O)C1 (stereo not given)	.	98	-1	.	.	.	.	.	.	.	.
COc1ccccc1OCCOCCOc1c(C)cc(C)cc1Br	-5.4*	98	1	-0.56	-9	0.015	0.0045	0.028	0.007	0.015	0.011
CC(C)Oc1ccc(CNC(=S)N/N=C/c2ccc([N+](=O)[O-])cc2)cc1	3.6*	97	-2	-0.17	-11	0.0093	0.0068	0.034	0.0038	0.021	0.012
O=C(NCCN1C(=O)C2C3C=CC(C3)C2C1=O)Nc1ccccc1O (stereo not given)	-0.91	101	-1	1.3	-8	0.0088	?	0.031	0.0081	0.021	0.011
SMILES	Cl transport mod	ABCB6 inh MLPCN	V-ATPase pH	Dynein transport	pCIP destab	KCC2 secondary	KCC2 bumet counter	KCC2 sec2	HEK counter1	KCC2 retest ouab	HEK293 Tl flux2
Cc1ccc(-c2ccc(SCC(=O)Nc3nonc3C)nn2)cc1	-5.7*	94	-1	-0.54	0	0.0055	0.004	0.023*	0.0058*	0.013*	0.0095
O=C(Nc1nnc(-c2ccco2)o1)c1cccc(Cl)c1	24*	103	4	-0.24	6	0.019*	0.063*	0.034	0.034*	0.049*	0.015*
Cc1cc(CNC(=S)Nc2cccc(Cl)c2Cl)nn1C	0.31	92	6	-0.64	1	.	.	.	.	.	.
CCc1cc2ccc(OC)cc2nc1SCC(=O)NNC(=O)c1ccco1	17*	99	-1	-0.77	-4	0.0081	0.018*	0.034	0.028*	0.025*	0.014*
COc1ccc(/C=C/C(=O)c2cc(Br)ccc2O)cc1OC	-0.65	98	-58	-0.37	-2	.	.	.	.	.	.
COC(=O)c1ccccc1NC(=S)NC(=O)COc1ccc(C(C)C)cc1	9.7*	98	4	2.2	-8	0.011	0.017*	0.035	0.019*	0.036*	0.012
CN(CCc1ccccn1)C(=O)c1nn2c(C(F)(F)F)cc(-c3ccco3)nc2c1Cl	-5.2*	99	1	-0.0018	-8	0.0074	0.0051	0.031	0.0074	0.014*	0.0098
CCOc1ccc(NC(=O)c2cc3c(=O)n(C)c4ccccc4c3n2C)cc1	-2	101	-3	0.74	-6	0.0077	0.0067	0.033	0.0074	?	0.011
CCOc1cccc(-c2cc(-c3n[nH]c(=S)n3CC)c3ccccc3n2)c1	.	91	-5	1.1	-3	0.0089	0.072*	0.031	0.015*	?	?
Fc1ccc(-c2nn3c(C4COc5ccccc5O4)nnc3s2)cc1 (stereo not given)	-4.5*	96	-3	-0.61	-10	0.0055	0.0045	0.03	0.0079	0.019	0.011
COc1cc(Cl)ccc1OC1(C)CCN(Cc2ccc3ccccc3c2)C1 (stereo not given)	.	97	.	.	.	.	.	.	.	.	.
